Test results published in ChEMBL document CHEMBL1139491 (J Med Chem, 2005).
pKi: −log10 of the molar value.

Legend:
T47D [1] = experiment: Tested for cytotoxicity towards T47D cell line (human breast cancer); Not active; type: functional, cell-based
MCF7 [2] = experiment: Tested for cytotoxicity towards MCF-7 cell line (human breast cancer); Not active; type: functional, cell-based
[3] = target: T1, Aryl hydrocarbon receptor (Oryctolagus cuniculus, UniProt O02747); experiment: Binding affinity for aryl hydrocarbon receptor (AhR) of rabbit liver cytosol incubated with 0.2 nM [3H]-TCDD; Antagonist
T1 sequence (O02747 whole entry): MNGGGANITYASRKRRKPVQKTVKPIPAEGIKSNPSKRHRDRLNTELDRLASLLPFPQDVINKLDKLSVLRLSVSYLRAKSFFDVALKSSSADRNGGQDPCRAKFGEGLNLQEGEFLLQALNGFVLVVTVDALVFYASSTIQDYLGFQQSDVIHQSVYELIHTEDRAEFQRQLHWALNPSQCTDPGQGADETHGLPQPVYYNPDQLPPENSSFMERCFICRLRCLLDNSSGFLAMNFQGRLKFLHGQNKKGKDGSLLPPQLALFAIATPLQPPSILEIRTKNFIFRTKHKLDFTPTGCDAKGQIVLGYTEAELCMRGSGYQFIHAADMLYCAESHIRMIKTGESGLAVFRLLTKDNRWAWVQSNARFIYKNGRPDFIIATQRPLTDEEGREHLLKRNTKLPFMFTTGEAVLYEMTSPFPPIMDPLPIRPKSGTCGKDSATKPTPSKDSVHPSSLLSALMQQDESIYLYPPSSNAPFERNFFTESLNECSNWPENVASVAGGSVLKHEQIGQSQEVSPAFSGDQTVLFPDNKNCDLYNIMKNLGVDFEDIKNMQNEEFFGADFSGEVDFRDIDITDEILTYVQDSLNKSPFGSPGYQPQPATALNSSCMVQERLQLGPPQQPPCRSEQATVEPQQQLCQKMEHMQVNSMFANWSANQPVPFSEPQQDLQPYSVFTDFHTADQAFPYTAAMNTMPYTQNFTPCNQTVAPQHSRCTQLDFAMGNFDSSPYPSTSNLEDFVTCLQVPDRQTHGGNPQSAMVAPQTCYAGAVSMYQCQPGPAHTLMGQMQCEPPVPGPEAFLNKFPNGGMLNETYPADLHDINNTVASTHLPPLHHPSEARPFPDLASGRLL
Procedure, shortened: (§1)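 Rabbit liver cytosol incubated with 0.2 nM [3H]-TCDD plus unlabeled ligand at 12 concentrations spanning 0.1 nM to 1 µM. Competitive displacement measured, and IC50 obtained by iterative curve fitting.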

A549 [4] = experiment: Tested for cytotoxicity towards A549 cell line (human lung carcinoma); Not active; type: functional, cell-based
Estrogen receptor [5] = target: T2, Estrogen receptor (Homo sapiens, UniProt P03372); experiment: Binding affinity for estrogen receptor (ER) alpha of MCF-7 cell cytosol incubated with 2 nM [3H]estradiol; type: cell-based
T2 sequence (P03372 whole entry): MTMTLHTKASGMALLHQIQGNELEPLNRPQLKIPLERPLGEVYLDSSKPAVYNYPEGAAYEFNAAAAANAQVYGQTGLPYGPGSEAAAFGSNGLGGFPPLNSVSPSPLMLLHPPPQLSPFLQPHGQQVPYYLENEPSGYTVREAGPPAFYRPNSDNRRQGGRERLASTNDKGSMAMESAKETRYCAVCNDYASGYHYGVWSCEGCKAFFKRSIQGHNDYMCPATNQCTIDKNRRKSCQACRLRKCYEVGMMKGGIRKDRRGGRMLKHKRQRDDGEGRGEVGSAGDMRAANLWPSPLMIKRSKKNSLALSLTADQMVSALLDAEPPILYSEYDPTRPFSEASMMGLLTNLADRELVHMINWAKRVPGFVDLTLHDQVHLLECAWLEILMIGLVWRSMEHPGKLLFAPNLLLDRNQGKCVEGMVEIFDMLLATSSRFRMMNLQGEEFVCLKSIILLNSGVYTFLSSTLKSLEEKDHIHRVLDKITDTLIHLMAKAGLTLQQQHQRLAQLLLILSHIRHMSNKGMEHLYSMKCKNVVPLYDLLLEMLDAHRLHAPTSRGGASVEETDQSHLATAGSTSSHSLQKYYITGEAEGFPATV
Procedure, shortened: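 Cytosol from MCF-7 cells, which express only the ERα isoform, incubated with 2 nM [3H]-estradiol and unlabeled ligand at eight concentrations from 10 nM to 10 µM. IC50 derived by iterative curve fitting, and Ki calculated using a Kd of 0.1 nM.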

MCF7 [6] = experiment: Tested for cytotoxicity towards MCF-7 cell line (human breast cancer); type: functional, cell-based
T47D [7] = experiment: Tested for cytotoxicity towards T47D cell line (human breast cancer); type: functional, cell-based
A549 [8] = experiment: Tested for cytotoxicity towards A549 cell line (human lung carcinoma); type: functional, cell-based
[9] = target: T1, Aryl hydrocarbon receptor; experiment: Binding affinity for aryl hydrocarbon receptor (AhR) of rabbit liver cytosol incubated with 0.2 nM [3H]-TCDD; Agonist; procedure, shortened: as §1
Estrogen receptor [10] = target: T2, Estrogen receptor; experiment: Binding affinity for estrogen receptor (ER) alpha of MCF-7 cell cytosol incubated with 2 nM [3H]estradiol; Agonist; type: cell-based
Procedure, shortened: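 ERα-only cytosol from MCF-7 cells, incubated with 2 nM [3H]-estradiol and eight concentrations (10 nM–10 µM) of unlabelled ligand. IC50 came from iterative curve fitting, and Ki was calculated using Kd 0.1 nM. Agonist status: stimulation of ERE-driven luciferase in MELN reporter cells after 8 h, with or without 1 nM 17β-estradiol; luciferase activity was the read-out.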

Work on FC(F)(F)c1ccc(/C=C\c2cc(Cl)cc(Cl)c2)cc1 yielded a Concentration (T47D [1]) greater than 10 µM, a Concentration (MCF7 [2]) greater than 10 µM and a pKi [3] of 7.85. The Concentration (A549 [4]) was greater than 10 µM and the pKi (Estrogen receptor [5]) was less than 4.00.

For COc1cc(/C=C\c2ccc(F)cc2)cc(OC)c1, the Concentration (MCF7 [6]) was greater than 10 µM, the pKi [3] was 7.02 and the pKi (Estrogen receptor [5]) was less than 4.00. It also gave a Concentration (T47D [7]) greater than 10 µM and a Concentration (A549 [8]) greater than 10 µM.

For COc1ccc(/C=C\c2cc(Cl)cc(Cl)c2)cc1, the Concentration (T47D [1]) was greater than 10 µM, the Concentration (MCF7 [2]) was greater than 10 µM and the pKi [3] was 7.92. It also gave a Concentration (A549 [4]) greater than 10 µM and a pKi (Estrogen receptor [5]) of less than 4.00.

Compound COc1cc(/C=C/c2ccc(F)cc2)cc(OC)c1 has a Concentration (MCF7 [6]) greater than 10 µM, a pKi [3] of 8.51 and a pKi (Estrogen receptor [5]) of less than 4.00. For the same compound, the Concentration (T47D [7]) was greater than 10 µM and the Concentration (A549 [8]) was greater than 10 µM.

For FC(F)(F)c1ccc(/C=C/c2cc(Cl)cc(Cl)c2)cc1, the Concentration (T47D [1]) was greater than 10 µM, the Concentration (MCF7 [2]) was greater than 10 µM and the pKi [9] was 9.70. For the same compound, the Concentration (A549 [4]) was greater than 10 µM and the pKi (Estrogen receptor [5]) was less than 4.00.

For FC(F)(F)c1ccc(/C=C/c2cc(C(F)(F)F)cc(C(F)(F)F)c2)cc1, the Concentration (T47D [1]) was greater than 10 µM, the Concentration (MCF7 [2]) was greater than 10 µM and the pKi [3] was 8.68. It also gave a Concentration (A549 [4]) greater than 10 µM and a pKi (Estrogen receptor [5]) of less than 4.00.

In the case of COc1ccc(/C=C/c2cc(Cl)cc(Cl)c2)cc1, the Concentration (T47D [1]) was greater than 10 µM, the Concentration (MCF7 [2]) was greater than 10 µM and the pKi [3] was 8.85. For the same compound, the Concentration (A549 [4]) was greater than 10 µM and the pKi (Estrogen receptor [5]) was less than 4.00.

Work on COc1ccc(/C=C\c2cc(OC)cc(OC)c2)cc1 [8Z-3,4',5-TRIMETHOXYSTILBENE] yielded a pKi (Estrogen receptor [10]) of 6.88 and a pKi [3] of 7.12.

Work on CCOc1ccc(/C=C\c2cc(OC)cc(OC)c2)cc1 yielded a pKi (Estrogen receptor [10]) of 6.87, a Concentration (MCF7 [6]) of less than 0.1 µM and a pKi [3] of 7.19. It also gave a Concentration (T47D [7]) of less than 0.1 µM and a Concentration (A549 [8]) of less than 0.1 µM.

For FC(F)(F)c1ccc(/C=C\c2cc(C(F)(F)F)cc(C(F)(F)F)c2)cc1, the Concentration (T47D [1]) was greater than 10 µM, the Concentration (MCF7 [2]) was greater than 10 µM and the pKi [3] was 7.22. The Concentration (A549 [4]) was greater than 10 µM and the pKi (Estrogen receptor [5]) was less than 4.00.

With COc1ccc(/C=C\c2cc(F)cc(F)c2)cc1 the Concentration (T47D [1]) was greater than 10 µM, the Concentration (MCF7 [2]) was greater than 10 µM and the pKi [3] was 7.66. For the same compound, the Concentration (A549 [4]) was greater than 10 µM and the pKi (Estrogen receptor [5]) was less than 4.00.

In the case of Fc1ccc(/C=C/c2cc(F)cc(F)c2)cc1, the Concentration (T47D [1]) was greater than 10 µM, the Concentration (MCF7 [2]) was greater than 10 µM and the pKi [3] was 8.42. For the same compound, the Concentration (A549 [4]) was greater than 10 µM and the pKi (Estrogen receptor [5]) was less than 4.00.
